A word on the clearance: it is the volume of plasma or blood freed of the substance per unit of time. A higher clearance goes with a high capacity for elimination. One may read the IC50 as the concentration that inhibits the measured activity by half. What is called MRT is a mean duration of stay, worked out from the concentration-time curve. As usually defined, the inhibition is the percentage by which the read-out fell short of the control. The low end stands for little suppression, the high end for strong suppression.

The text below walks through data of ChEMBL document CHEMBL4028873, “The Discovery of a Dual TTK Protein Kinase/CDC2-Like Kinase (CLK2) Inhibitor for the Treatment of Triple Negative Breast Cancer Initiated from a Phenotypic Screen” (J Med Chem, 2017).

A short description of data set [1]: Metabolic stability in rat liver S9 fraction assessed as percent of compound remaining after 60 mins. To be noted: read-out: Stability. It counts as ADME, tissue-based.
Data set [2] can be described thus: Clearance in rat at 2 mg/kg, iv. It counts as ADME, organism-based. To be noted: in vivo.
The target in data set [3] is Phosphorylase b kinase gamma catalytic chain, skeletal muscle/heart isoform (Homo sapiens, UniProt Q16816). The experiment in a line: Inhibition of full length human GST-tagged PHKG1 expressed in baculovirus by Z'-LYTE assay.
Phosphorylase b kinase gamma catalytic chain, skeletal muscle/heart isoform, sequence (Q16816 whole entry, canonical isoform): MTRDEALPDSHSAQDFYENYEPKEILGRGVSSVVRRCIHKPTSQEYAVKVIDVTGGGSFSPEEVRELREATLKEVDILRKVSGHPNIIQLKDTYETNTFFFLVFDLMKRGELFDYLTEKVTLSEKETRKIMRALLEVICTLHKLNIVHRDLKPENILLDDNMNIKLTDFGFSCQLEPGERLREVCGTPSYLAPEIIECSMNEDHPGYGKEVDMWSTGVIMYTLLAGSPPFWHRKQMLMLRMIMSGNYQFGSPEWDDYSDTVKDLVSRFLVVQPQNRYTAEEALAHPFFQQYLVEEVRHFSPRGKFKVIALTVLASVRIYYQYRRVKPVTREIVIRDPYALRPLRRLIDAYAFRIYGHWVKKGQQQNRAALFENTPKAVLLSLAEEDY
The target in data set [4] is T1, Dual specificity tyrosine-phosphorylation-regulated kinase 1B (Homo sapiens, UniProt Q9Y463). The experiment in a line: Inhibition of full length human recombinant GST-tagged DYRK1B expressed in baculovirus by Z'-LYTE assay.
Target sequence in this assay (Q9Y463 whole entry): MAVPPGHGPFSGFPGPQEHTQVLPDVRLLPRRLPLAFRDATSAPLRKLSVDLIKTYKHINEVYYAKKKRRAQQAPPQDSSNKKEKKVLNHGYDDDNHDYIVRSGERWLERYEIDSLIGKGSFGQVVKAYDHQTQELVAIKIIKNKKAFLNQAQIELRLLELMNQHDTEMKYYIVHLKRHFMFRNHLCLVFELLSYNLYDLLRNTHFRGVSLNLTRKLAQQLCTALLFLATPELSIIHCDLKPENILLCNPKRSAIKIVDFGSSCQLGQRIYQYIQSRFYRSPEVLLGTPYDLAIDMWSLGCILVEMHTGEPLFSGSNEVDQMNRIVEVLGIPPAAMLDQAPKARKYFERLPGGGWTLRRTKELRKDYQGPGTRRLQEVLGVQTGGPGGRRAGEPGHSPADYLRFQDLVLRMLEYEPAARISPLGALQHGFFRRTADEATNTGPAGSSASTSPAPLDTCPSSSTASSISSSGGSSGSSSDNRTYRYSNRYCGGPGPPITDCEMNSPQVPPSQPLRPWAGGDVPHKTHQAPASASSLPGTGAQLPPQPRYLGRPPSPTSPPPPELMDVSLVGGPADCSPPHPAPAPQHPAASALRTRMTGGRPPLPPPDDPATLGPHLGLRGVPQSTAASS
In another data set the test system is ZR-75-30. As to the kind of experiment: Antiproliferative activity against human ZR75-30 cells after 3 days by CellTiter-Glo assay. Format: cell-based. The following applies: zr-75-30, 72 h. An outline of the steps: (§1)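 Cell lines kept in vendor-recommended growth media; 3-day compound exposure, then CellTiter-Glo luminescence read. Percent inhibition per concentration normalized to DMSO control, triplicate wells.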
On the technique in general: ATP-based viability assays read luminescence as a measure of living cells.

Another data set relates to MDA-MB-361. As to the kind of experiment: Antiproliferative activity against human MDA-MB-361 cells after 3 days by CellTiter-Glo assay. Format: cell-based. The following applies: mda-mb-361, 72 h. In outline:
as §1

The subject of the next data set is CAL-51. As to the kind of experiment: Antiproliferative activity against human CAL51 cells assessed as reduction in cell viability incubated for 12 to 72 hrs followed by compound washout measured after 72 hrs by Cell-Titer Glo assay. It counts as functional, cell-based. In outline: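 Cal-51 seeded at 3000 cells/well, dosed next day (0.2% DMSO final), triplicate wells; exposure at 37 °C, 5% CO2 for 6, 12, 24, 48 or 72 h, then three medium washes and culture in fresh medium up to 72 h post treatment; viability read by CellTiter-Glo luminescence.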

For a further data set, the system named is Mus musculus. As to the kind of experiment: Toxicity in SCID mouse xenografted with human CAL51 cells assessed as loss in body weight at 20 mg/kg, iv administered every 3 days for 16 days relative to control. To be noted: in vivo. Format: organism-based.
Data set [5] is described as follows: MRT in SCID mouse at 5 mg/kg, iv. It counts as ADME, organism-based. The following applies: in vivo.
In data set [6] the target is T2, Dual specificity tyrosine-phosphorylation-regulated kinase 3 (Homo sapiens) (UniProt O43781).
T2 sequence (whole entry): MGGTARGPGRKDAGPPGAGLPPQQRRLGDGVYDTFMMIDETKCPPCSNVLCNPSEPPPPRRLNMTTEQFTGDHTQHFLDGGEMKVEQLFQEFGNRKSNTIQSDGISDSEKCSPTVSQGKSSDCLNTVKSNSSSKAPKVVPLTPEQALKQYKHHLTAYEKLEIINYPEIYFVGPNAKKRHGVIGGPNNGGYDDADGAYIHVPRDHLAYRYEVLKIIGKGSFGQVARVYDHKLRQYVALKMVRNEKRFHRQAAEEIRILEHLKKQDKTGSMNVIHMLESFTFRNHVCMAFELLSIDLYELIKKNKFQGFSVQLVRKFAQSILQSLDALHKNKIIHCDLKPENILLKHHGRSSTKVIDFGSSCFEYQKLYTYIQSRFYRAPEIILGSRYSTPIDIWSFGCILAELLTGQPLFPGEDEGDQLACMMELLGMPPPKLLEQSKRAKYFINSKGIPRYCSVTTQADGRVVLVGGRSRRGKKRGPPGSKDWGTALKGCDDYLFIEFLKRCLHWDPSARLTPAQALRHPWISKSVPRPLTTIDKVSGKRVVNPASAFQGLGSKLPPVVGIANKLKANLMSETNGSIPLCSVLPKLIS
The following applies: 3 uM.

In data set [7] the target is Dual specificity tyrosine-phosphorylation-regulated kinase 1A (Homo sapiens, UniProt Q13627). To be noted: 3 uM.
Data set [8] deals with T1, Dual specificity tyrosine-phosphorylation-regulated kinase 1B. The following applies: 3 uM.
Target sequence in this assay (Q9Y463 whole entry, looked up): as the sequence (Q9Y463 whole entry) above

The structures appear in SMILES notation. The source made the active and inactive calls. The calls are words filed in the database; no cut-off is given here. Bounds are passed on as bounds.

As to `CNC(=O)c1ccc(Nc2nc(OC3CCCC3)c3c(-c4ccc5nc(C)oc5c4)c[nH]c3n2)c(OC)c1`, the remaining at 1 h in data set [1] came out at 98%. In data set [2], this molecule displayed a clearance of 9.3 mL/min/kg. Further, the 50% inhibitory concentration (IC50) in [3] is 136 nM; in [4], 157 nM. Moreover, the Activity result in the data set on ZR-75-30 is “Non-Toxic”; with MDA-MB-361 it was “Non-Toxic”; with Mus musculus it was 17%. Further, the result in the data set on CAL-51 was Active. The same molecule gave an MRT in data set [5] of 5.2 h. Also, the inhibition in data set [6], in [7] and in data set [8] was greater than 80% each time.
